Experimental data from ChEMBL document CHEMBL1148927, “A novel antimicrobial indolizinium alkaloid from Aniba panurensis” (J Nat Prod, 2004).
Activity calls are given as the source filed them. The calls are words filed in the database; no cut-off is given here.

Key:
Candida albicans = experiment: Antifungal activity against Candida albicans 99-788 after 24 hrs by broth microdilution assay; assay type: functional
Method in brief: (§1)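 Clinical isolates grown in YM broth at 37 °C with shaking at 100 rpm to exponential phase, adjusted to A600 = 0.3, then diluted 1:150 (C. albicans) or 1:128 (C. neoformans). Samples dried in wells, culture added, and tested top dose 250 µg/mL plus five 2-fold dilutions. Incubation 24 h (C. albicans) or 72 h (C. neoformans). A650 read; MIC50 = concentration lowering A650 ≥50% vs medium-only cultures.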

Cryptococcus neoformans [1] = experiment: Antifungal activity against Cryptococcus neoformans 96-1034 after 72 hrs by broth microdilution assay; assay type: functional; method in brief: as §1
Enterococcus faecium [2] = experiment: […] activity against Enterococcus faecium 1438 by broth microdilution assay; assay type: functional
Cryptococcus neoformans [3] = experiment: Antifungal activity against Cryptococcus neoformans 96-1034 by broth microdilution assay; assay type: functional
Method in brief: (§2)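 Broth microdilution in RPMI 1640 buffered with MOPS, following NCCLS guidelines; values reported as MIC90.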

Clavispora lusitaniae = experiment: Antifungal activity against Candida lusitaniae by broth microdilution assay; assay type: functional; method in brief: as §2
Nakaseomyces glabratus = experiment: Antifungal activity against Candida glabrata by broth microdilution assay; assay type: functional; method in brief: as §2
Pichia kudriavzevii = experiment: Antifungal activity against Candida krusei ATCC 6258 by broth microdilution assay; assay type: functional; method in brief: as §2
Candida parapsilosis = experiment: Antifungal activity against Candida parapsilosis ATCC 22019 by broth microdilution assay; assay type: functional; conditions: Lodderomyces parapsilosis; method in brief: as §2
[4] = Toxicity in sheep red blood cells assessed as hemolysis after 2 hrs; assay type: cell-based, Ovis aries; conditions: erythrocyte
Method in brief: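 Sheep red blood cells at 4% final in 0.2 mL, with samples serially diluted in phosphate-buffered saline; highest dose contained 5% DMSO. Incubated 2 h at 37 °C, then 0.1 mL taken to measure hemolysis.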

[5] = Lipophilicity, log K in octanol water; assay type: physicochemical
Staphylococcus aureus [6] = experiment: […] activity against Staphylococcus aureus 385 after 24 hrs by broth microdilution assay
Enterococcus faecium [7] = experiment: […] activity against Enterococcus faecium 1438 at 100 ug/mL after 18 hrs by broth microdilution assay; assay type: functional, organism-based
Method in brief: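 E. faecium 1438 clinical isolate grown at 37 °C with 100 rpm shaking in Todd Hewitt broth with 0.5% yeast extract and 2% NaCl to exponential phase. Culture adjusted to A600 0.3, then diluted 1:1000. Added to dried sample in wells, incubated 18 h, and growth read at A650 against medium-only cultures. Chloramphenicol 100 µg/mL was the inhibition control.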

Staphylococcus aureus [8] = experiment: […] activity against Staphylococcus aureus 385 at 100 ug/mL after 24 hrs by broth microdilution assay

`CCCCCCCC/C=C\c1c(C)c(/C=C\CCCCCCCC)c2[n+](c1C)CCC2.O=C([O-])C(F)(F)F` [ANIBAMINE] showed an MIC50 (Candida albicans) of 0.25 µg/mL, an MIC90 (Candida albicans) of 0.5 µg/mL and an MIC50 (Cryptococcus neoformans [1]) of 0.25 µg/mL. The MIC50 (Enterococcus faecium [2]) was 0.25 µg/mL, the MIC90 (Cryptococcus neoformans [3]) was 0.25 µg/mL and the MIC90 (Clavispora lusitaniae) was 1 µg/mL. For the same compound, the MIC90 (Nakaseomyces glabratus) was 2 µg/mL, the MIC90 (Pichia kudriavzevii) was 0.5 µg/mL and the MIC90 (Candida parapsilosis) was 0.5 µg/mL. The Activity [4] was “Toxic”, the “log K” value [5] was 9.1 and the MIC50 (Staphylococcus aureus [6]) was over 25 µg/mL.

With `O=C(N[C@H](CO)[C@H](O)c1ccc([N+](=O)[O-])cc1)C(Cl)Cl` the Activity (Enterococcus faecium [7]) was “Active”.

For `O=C(O)c1cn(C2CC2)c2cc(N3CCNCC3)c(F)cc2c1=O`, the Activity (Staphylococcus aureus [8]) was “Active”.
